The source made the active and inactive calls. No cut-off for these calls is given here.
Columns and labels:
[1] = organism: Rattus norvegicus; assay: Inhibition of conditioned avoidance response (CAR) in fasted male Sprague-Dawley rats.; type: functional
In short: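 Rats trained to climb or hurdle a barrier in a shuttle box within 30 s. Training was 11 trials at 3-min intervals on day 1, then one foot-shock reinforcement and two trials daily for 9 days. On day 10, groups of 5-10 rats were given drug or vehicle by oral gavage and tested.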

[2] = target: T1, Adrenergic receptor alpha-1 (Rattus norvegicus, UniProt P15823+P23944+P43140); assay: Inhibition of [3H]WB-4101 binding to alpha-1-adrenergic receptor from rat cerebral cortex membranes; type: cell membranes, Membrane
T1 sequence (P15823 whole entry): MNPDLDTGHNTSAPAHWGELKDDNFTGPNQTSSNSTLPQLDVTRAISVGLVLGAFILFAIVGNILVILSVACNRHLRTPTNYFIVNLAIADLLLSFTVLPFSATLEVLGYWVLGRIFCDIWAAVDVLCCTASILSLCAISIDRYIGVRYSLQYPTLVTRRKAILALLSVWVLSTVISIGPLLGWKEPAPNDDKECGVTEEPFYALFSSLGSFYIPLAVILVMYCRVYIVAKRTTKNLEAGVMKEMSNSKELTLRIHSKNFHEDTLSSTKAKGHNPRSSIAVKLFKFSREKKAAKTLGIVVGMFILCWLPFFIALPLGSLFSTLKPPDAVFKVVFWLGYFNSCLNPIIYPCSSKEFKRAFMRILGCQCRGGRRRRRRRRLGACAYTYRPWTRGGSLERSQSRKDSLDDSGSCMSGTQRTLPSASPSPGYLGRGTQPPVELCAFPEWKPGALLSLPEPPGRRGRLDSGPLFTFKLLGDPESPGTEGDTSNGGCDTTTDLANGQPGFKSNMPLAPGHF
T1 sequence (P23944 whole entry): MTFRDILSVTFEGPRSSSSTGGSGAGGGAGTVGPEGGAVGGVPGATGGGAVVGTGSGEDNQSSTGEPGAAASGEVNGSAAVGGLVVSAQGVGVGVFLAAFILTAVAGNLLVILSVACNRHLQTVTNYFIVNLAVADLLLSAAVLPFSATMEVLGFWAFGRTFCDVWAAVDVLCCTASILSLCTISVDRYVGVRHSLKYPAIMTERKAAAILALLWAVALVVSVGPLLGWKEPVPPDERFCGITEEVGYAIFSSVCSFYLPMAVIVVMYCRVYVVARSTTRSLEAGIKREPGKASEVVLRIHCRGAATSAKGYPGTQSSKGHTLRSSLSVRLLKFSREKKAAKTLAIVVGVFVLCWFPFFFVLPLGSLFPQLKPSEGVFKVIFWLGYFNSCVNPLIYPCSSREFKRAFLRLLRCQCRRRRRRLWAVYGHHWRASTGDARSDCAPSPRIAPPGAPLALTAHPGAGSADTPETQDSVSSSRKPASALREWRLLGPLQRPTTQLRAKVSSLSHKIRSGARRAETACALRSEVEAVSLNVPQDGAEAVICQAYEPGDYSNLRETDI
T1 sequence (P43140 whole entry): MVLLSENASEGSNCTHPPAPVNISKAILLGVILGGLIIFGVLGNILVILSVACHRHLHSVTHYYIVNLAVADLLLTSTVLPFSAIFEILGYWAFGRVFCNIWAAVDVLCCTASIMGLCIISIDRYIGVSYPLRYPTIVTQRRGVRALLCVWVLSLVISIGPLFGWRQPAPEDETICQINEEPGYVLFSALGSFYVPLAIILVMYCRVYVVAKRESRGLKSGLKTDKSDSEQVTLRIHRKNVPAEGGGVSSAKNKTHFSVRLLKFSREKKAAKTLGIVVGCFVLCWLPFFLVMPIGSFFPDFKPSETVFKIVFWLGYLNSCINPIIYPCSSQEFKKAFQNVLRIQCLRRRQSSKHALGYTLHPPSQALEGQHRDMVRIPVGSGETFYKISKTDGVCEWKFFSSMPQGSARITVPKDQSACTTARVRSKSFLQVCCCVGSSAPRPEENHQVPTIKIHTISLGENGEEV

[3] = organism: Rattus norvegicus; assay: Inhibition of apomorphine induced stereotypy in nonfasted male Sprague-Dawley rats; type: functional
In short: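 Groups of 10 nonfasted male Sprague–Dawley rats got test drug by oral gavage. At the previously determined time of peak effect they were challenged with apomorphine 0.5 mg/kg sc and watched for 30 min in individual cages for sniffing, licking, rearing and biting. Inhibition meant all of these were blocked for the full 30 min. ED50 was taken by Berkson's method.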

[4] = organism: Rattus norvegicus; assay: Inhibition of apomorphine induced stereotypy in nonfasted male Sprague-Dawley rats; inactive; type: functional, organism-based
[5] = organism: Rattus norvegicus; assay: Induction of catalepsy in nonfasted, male Sprague-Dawley rats (dose that produced catalepsy in 50% of the animals); value may range from 58.7 to 141.5; type: functional
[6] = organism: Rattus norvegicus; assay: Induction of catalepsy in nonfasted, male Sprague-Dawley rats (dose that produced catalepsy in 50% of the animals); value may range from 77.0 to 151.3; type: functional
[7] = organism: Rattus norvegicus; assay: Induction of catalepsy in nonfasted, male Sprague-Dawley rats (dose that produced catalepsy in 50% of the animals); value may range from 69.6 to 172.9; type: functional
[8] = organism: Rattus norvegicus; assay: Induction of catalepsy in nonfasted, male Sprague-Dawley rats (dose that produced catalepsy in 50% of the animals); value may range from 27.5 to 74.3; type: functional

Structure (SMILES) | IC50 [2] [nM] | ED50 [1] [mg/kg] | other results
COc1ccccc1N1CCN(CCN2C(=O)CC3(CCCC3)CC2=O)CC1 [BMY-7378] |  | 52.1 | 
COc1ccccc1N1CCN(CCN2C(=O)CC3(CCCCCCC3)C2=O)CC1 | > 1000 | 69.9 | 
O=C1CC2(CCCC2)CC(=O)N1CCCCN1CCN(c2ncccn2)CC1 [BUSPIRONE] |  |  | ED50 [3]: 28 mg/kg
O=C1CC2(CCCCCC2)C(=O)N1CCCCN1CCN(c2ncccn2)CC1 | > 1000 | 51.5 | 
N#Cc1cccnc1N1CCN(CCCN2C(=O)CC3(CCCC3)CC2=O)CC1 |  | > 100 | 
N#Cc1cccnc1N1CCN(CCN2C(=O)CC3(CCCC3)CC2=O)CC1 |  | > 100 | 
CC1(C)CC(=O)N(CCCCN2CCN(c3ncccn3)CC2)C(=O)C1 [GEPIRONE] |  | 52.5 | NA [4]: inactive
O=C1CC2(CCCC2)CC(=O)N1CCN1CCN(c2ccccc2)CC1 |  | > 100 | 
O=C1CC2(CCCC2)CC(=O)N1CCCCN1CCN(c2ccccc2F)CC1 |  | 37.1 | ED50 [5]: 91.1 mg/kg
O=C1CCC2(CCCC2)CC(=O)N1CCCCN1CCN(c2ncccn2)CC1 | 820 | > 50 | 
COc1ccccc1N1CCN(CCN2C(=O)C(C)CC(C)C2=O)CC1 (centres undefined) |  | > 100 | 
O=C1CC2(CCCC2)CC(=O)N1CCCCN1CCN(c2ccccc2)CC1 |  | 30.7 | ED50 [6]: 108 mg/kg
COc1ccccc1N1CCN(CCCCN2C(=O)CC3(CCCC3)CC2=O)CC1 | 13 | 20.5 | 
CC12CC1(C)C(=O)N(CCCCN1CCN(c3ncccn3)CC1)C2=O (centres undefined) | 680 | 91.6 | 
O=C1CC2(CCCC2)CC(=O)N1CCN1CCN(c2cccc(Cl)c2)CC1 |  | > 100 | 
CN1CCN(C2=Nc3cc(Cl)ccc3Nc3ccccc32)CC1 [CLOZAPINE] |  | 24.1 | 
O=C1CC2(CCCC2)CC(=O)N1CCCN1CCN(c2ncccn2)CC1 |  | > 100 | 
O=C1CC2(CCCC2)CC(=O)N1CCCCN1CCN(c2ccccc2Cl)CC1 |  | 77.8 | ED50 [7]: 109 mg/kg
O=C(CCCN1CCC(O)(c2ccc(Cl)cc2)CC1)c1ccc(F)cc1 [HALOPERIDOL] |  | 2.8 | 
O=C1CC2(CCCC2)CC(=O)N1CCCCCN1CCN(c2ncccn2)CC1 |  | > 100 | 
COc1ccccc1N1CCN(CCN2C(=O)CC(C)(C)CC2=O)CC1 | 895 | 91.2 | 
CSc1ccc2c(c1)N(CCC1CCCCN1C)c1ccccc1S2 (centres undefined) [THIORIDAZINE] |  | 126 | ED50 [8]: 45.2 mg/kg
O=C1C2C3C=CC(CC3)C2C(=O)N1CCCCN1CCN(c2ncccn2)CC1 (centres undefined) |  | > 100 | 

Second part, led by results:

IC50 [2] [nM] | Structure (SMILES) | ED50 [1] [mg/kg] | other results
480 | COc1ccccc1N1CCN(CCN2C(=O)CCC(C)(C)C2=O)CC1 | 55.3 | 
150 | O=C1CC2(CCCC2)CC(=O)N1CCCN1CCN(c2cccc(Cl)c2)CC1 | 28.2 | 
65 | COc1cccnc1N1CCN(CCCCN2C(=O)CC3(CCCC3)CC2=O)CC1 | 55.2 | 
> 1000 | O=C1CC2(CCCCC2)C(=O)N1CCCCN1CCN(c2ncccn2)CC1 | 58.4 | 
> 1000 | Cc1ccnc(N2CCN(CCCCN3C(=O)CC4(CCCC4)CC3=O)CC2)n1 | 52.4 | 
23 | O=C1CC2(CCCC2)CC(=O)N1CCCCN1CCN(c2cccc(Cl)c2)CC1 | 27.6 | 
275 | O=C1CC2(CCCC2)CC(=O)N1CCCCN1CCN(c2ccccn2)CC1 | 34 | 
19 | COc1ccccc1N1CCN(CCCN2C(=O)CC3(CCCC3)CC2=O)CC1 | 24.1 | 
360 | N#Cc1cccnc1N1CCN(CCCCN2C(=O)CC3(CCCC3)CC2=O)CC1 | 45 | ED50 [3]: 36.6 mg/kg
44 | Cc1ccccc1N1CCN(CCCCN2C(=O)CC3(CCCC3)CC2=O)CC1 | ~100 | 
110 | O=C1CC2(CCCC2)CC(=O)N1CCCCN1CCN(c2ccccc2[N+](=O)[O-])CC1 | 48.8 | 
240 | COc1ccccc1N1CCN(CCN2C(=O)CC3(CCCCC3)C2=O)CC1 | 50 | 

Source: ChEMBL document CHEMBL1122323 (J Med Chem, 1983)
